Screening results deposited in PubChem by The Scripps Research Institute Molecular Screening Center.
The list is not random: actives were taken first. Their share in the collection is about 2.6%.
OXTR agonist – human OXTR agonists, primary screen, fluorescence, CHO-OTR cells, Fluo-8 calcium; activation, % at 3 µM; AID 2435, 2010; Oxytocin receptor (Homo sapiens), P30559; Fluo-8 calcium fluorescence; normalized: DMSO 0%, oxytocin 100%; 320,000 tested, 0.32% active;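 active means activation above the mean of all tested compounds plus 3 SD, cutoff set per screening run, cut at about 20% in these data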;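 further: peak over basal fluorescence ratio from a 100 s FLIPR kinetic read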
Target sequence (P30559 whole entry, looked up): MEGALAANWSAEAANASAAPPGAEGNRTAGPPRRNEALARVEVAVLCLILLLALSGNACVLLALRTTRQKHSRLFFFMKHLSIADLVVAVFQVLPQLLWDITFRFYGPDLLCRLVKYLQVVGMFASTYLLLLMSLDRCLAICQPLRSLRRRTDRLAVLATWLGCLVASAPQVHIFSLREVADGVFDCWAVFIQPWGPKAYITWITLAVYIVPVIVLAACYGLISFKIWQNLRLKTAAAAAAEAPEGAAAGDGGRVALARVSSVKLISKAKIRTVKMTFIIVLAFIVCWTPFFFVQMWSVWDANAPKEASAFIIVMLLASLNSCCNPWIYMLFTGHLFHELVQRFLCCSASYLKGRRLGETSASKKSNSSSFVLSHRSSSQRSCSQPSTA
OX1R antag-1 – OX1R (HCRTR1) antagonists, primary screen, fluorescence, CHO/OX1R cells, Fluo-8 calcium, orexin A | Orexin/Hypocretin receptor type 1 (Homo sapiens), O43613 | Fluo-8 calcium fluorescence | inhibition, % at 5 µM | 330,000 tested, 0.43% active | AID 434989, 2010;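 active means inhibition above its plate's threshold, mean inhibition of all tested compounds on the plate plus 3 SD, cut at about 37% in these data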;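 further: 0% = orexin A challenge wells and 100% = SB-334867-A antagonist wells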
V1R ag counter – agonists of human V1a receptor, primary screen, counter-screen for OXTR agonist project, fluorescence, CHO-V1R cells; activation, % at 3 µM; Vasopressin V1a receptor (Homo sapiens), P37288; 320,000 tested, 0.25% active; Fluo-8 calcium fluorescence, agonist mode; 0% DMSO, 100% 3 nM vasopressin;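 active means activation above the mean activation of all tested compounds plus 3 SD, per screening run, cut at about 20% in these data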;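 further: signal is peak over basal fluorescence ratio across a 100 second FLIPR read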
CHO parental Ca – ATP-evoked calcium signal inhibitors, parental CHO, primary screen, counter-screen for OX1R antagonist project, cell-based, fluorescence, Fluo-8 calcium dye | 330,000 tested, 0.63% active | inhibition, % at 5.6 µM | AID 463079, 2010 | parental CHO-K1, ATP-induced calcium, Fluo-8 fluorescence;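 active means inhibition above that plate's mean sample inhibition plus 3 SD, cut at about 26% in these data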;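 further: 0% = ATP-challenged DMSO wells and 100% = DMSO wells without ATP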
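test system = CHO parental line | reagent = ATP stimulus | measured by = intracellular calcium via Fluo-8 no-wash fluorescent dye | control set = ATP and no-ATP DMSO wells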
OX1R antag-2 – antagonists of human orexin 1 receptor (OX1R); 330,000 tested, 1.8% active; OX1R-expressing cells, FRET antagonist read-out; AID 485270, 2010; inhibition, % at 6.6 µM; in the data active means inhibition mostly above about 38%, no sharp cut-off; inactive means mostly below about 40%;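 further: 0% = agonist challenge alone and 100% = reference antagonist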
OXTR potentiator – human OXTR potentiators, primary screen, fluorescence, CHO-OTR cells, Fluo-8 calcium | Oxytocin receptor (Homo sapiens), P30559 | 320,000 tested, 0.061% active | AID 2445, 2010 | activation, % at 3 µM | Fluo-8 calcium fluorescence, potentiator mode; 0% = oxytocin EC15, 100% = EC100;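 active means activation above that plate's cutoff, the mean activation of tested compounds plus 3 SD, cut at about 6.6% in these data, passing the limit was not always enough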;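 further: 100% uses oxytocin at 75 nM as the full agonist control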
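Material: CHO-OTR cells, human receptor; compound dosing: single dose, 3.0 µM nominal final compound concentration; schedule: 6 min compound pre-incubation at room temperature, 100 s kinetic read; measured by: kinetic Fluo-8 calcium fluorescence; read-out basis: % activation vs EC15 and EC100 oxytocin; controls: EC15 oxytocin alone as 0%, 75 nM oxytocin as 100%; replicates: singlicate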
* marks the source's active call; other numbers are inactive results.

SMILES	OXTR agonist	OX1R antag-1	V1R ag counter	CHO parental Ca	OX1R antag-2	OXTR potentiator
COc1ccc(CCN2C(=O)CSC2=Nc2ccc(C(C)C)cc2)cc1OC	0.5	19.6	7.7	28.7*	4.2	-15.4
COC(=O)C1CCN(C(=O)c2cc(S(=O)(=O)N3CCCCC3)ccc2Cl)CC1	0.4	9.1	-0.2	-18.8	10.7	-2.2
O=C(c1ccc(CSc2nc3ccncc3[nH]2)cc1)N1CCCCC1	-0.5	-2.1	0.2	1.3	12.0	-8.4
COc1cccc(-c2nn(C)c3sc(C(=O)NCc4ccc5c(c4)OCO5)cc23)c1	0.7	-24.2	1.4	-7.5	23.0	-2.3
Oc1c(Cl)cc(Cl)cc1Sc1cc(Cl)cc(Cl)c1O	16.6	72.8*	9.2	101.0*	59.7*	-10.9
CC(=O)Nc1sc2c(c1C(N)=O)CCC2	-1.7	-12.9	0.9	-15.3	19.2	-4.5
Cc1nc2ccc(NC(=O)c3ccc(Cl)s3)cc2s1	0.3	7.6	0.8	32.9*	47.9*	-8.8
Cc1ccc(NC(=O)Cn2c(=O)oc3cc(S(=O)(=O)N4CCC(C)CC4)ccc32)cc1C	1.8	-8.3	5.7	31.9*	14.4	-6.2
CC(NC(=O)c1ccccc1NC(=O)CN1CCc2ccccc2C1)c1ccccc1 (centres undefined)	-0.2	-13.8	-0.1	-57.7	13.0	-0.2
Cn1c(=O)c(C(=O)NNC(=O)c2cccc(Cl)c2)c(O)c2ccccc21	0.8	43.9*	0.1	47.0*	18.9	-1.2
CCc1noc(C)c1C(=O)NC1CCCc2c1cnn2-c1ccc(C(C)(C)C)cc1 (centres undefined)	0.7	-25.5	0.4	-15.9	13.0	3.0
CC(NCc1ccc(S(N)(=O)=O)cc1)C(=O)Nc1ccc([N+](=O)[O-])cc1Cl (centres undefined)	-1.2	-5.3	-0.1	-2.7	65.7*	-27.7
CC(C(=O)Nc1cccc([N+](=O)[O-])c1)N1C(=O)NC2(CCCC2)C1=O (centres undefined)	0.1	-12.3	1.0	-8.7	8.8	-1.1
Cc1cccc(N2C(=O)c3cccc4c(N(C)CCO)ccc(c34)C2=O)c1	52.5*	46.2*	37.8*	25.6	31.0	-12.6
CCOC(=O)CN1C(=O)S/C(=C/c2ccc(O)c([N+](=O)[O-])c2)C1=O	5.8	-6.2	9.1	-7.2	56.5*	-12.3
O=C(Cn1cnc([N+](=O)[O-])n1)NCc1ccccc1	0.8	2.5	0.9	-2.0	72.0*	-5.9
O=C(Cc1ccc(Cl)cc1Cl)OCC(=O)N1CCCCC1	0.9	-10.4	1.0	-17.0	9.1	-11.1
COCCN(CC(=O)Nc1cc(Cl)ccc1-n1cncn1)Cc1nc2ccccc2c(=O)[nH]1	-0.6	-40.6	0.3	-24.8	2.4	-6.2
CCc1ccc([C@@H]2CC=C(C(=O)O)[C@H](c3ccccc3F)N2S(=O)(=O)c2ccc(C)cc2)cc1	-1.3	-7.1	2.9	-19.0	59.5*	-15.9
CC(NC(=O)COC(=O)c1c[nH]c2ccccc12)c1ccccc1 (centres undefined)	2.9	32.3	12.8	-9.0	43.2*	-8.2
CC(C)(C)OC(=O)C[C@@H]1C/C=C\C[C@H](CC(=O)N(CCO)Cc2ccccc2)C(=O)N[C@H](Cc2ccccc2)COC1=O	-1.9	-10.4	-0.7	-31.9	18.8	-4.6
CC(C)NC1=C(Cl)C(=O)c2ccccc2C1=O	-1.9	-9.9	-1.1	-3.6	43.2*	1.8
CCN(CC)CCCNC(=O)CCC(=O)NNc1nc2ccccc2c2nc(C)nn12	-0.9	-1.1	0.7	11.4	7.5	-8.3
COc1ccc(CC(=O)OCC(=O)NC2CCCCC2)cc1OC	0.4	5.7	0.2	-15.9	7.0	-3.4
Cc1cccc(OCCOC(=O)c2c(-c3ccccc3)noc2C)c1	-0.7	-19.6	4.9	-19.0	25.3	-8.4
SMILES	OXTR agonist	OX1R antag-1	V1R ag counter	CHO parental Ca	OX1R antag-2	OXTR potentiator
Cc1cc(C)c2c(SC(C)C)nc(N)nc2n1	1.6	-14.2	7.5	-5.8	6.5	-14.8
COC(=O)C1Cc2ccccc2CN1S(=O)(=O)c1ccc(F)cc1 (centres undefined)	-1.6	-17.1	-1.2	-6.9	27.1	-3.0
O=C1NCCCC1C(=O)N/N=C/c1ccc([N+](=O)[O-])cc1 (centres undefined)	-0.4	-12.2	-1.3	-6.2	53.6*	-6.2
Cc1cccc(C)c1NC(=O)CN(C)CC(=O)N1CC(=O)Nc2ccccc21	-0.2	-3.9	-0.3	-9.7	4.9	-7.9
Cc1ccc2c(c1)c(C)c(C)n2CC(O)Cn1nnc2ccccc21 (centres undefined)	1.3	-21.8	1.2	-21.6	63.3*	-12.7
COc1cccc(CNCc2ccc(OC)cc2OC)c1	2.4	-20.4	2.7	-17.3	6.4	-1.1
Cc1ccccc1NC(=O)COC(=O)c1c[nH]c(=O)[nH]c1=O	0.7	17.5	0.3	-3.7	7.4	-11.2
O=C(NNc1c2ccccc2nc2ccccc12)C(O)c1ccccc1 (centres undefined)	-0.9	-9.8	-0.3	-21.4	70.9*	-4.6
COc1ccc(C(=O)N/C(=C\c2cn(C)c3ccccc23)C(=O)N2CCOCC2)cc1	1.7	-15.1	3.5	-18.0	11.1	-3.4
O=C(OCCNc1nc(-c2ccccc2)nc2ccccc12)c1cccnc1	1.7	-20.8	-0.1	-5.4	47.5*	-1.9
Cc1ccc(OCCNS(=O)(=O)c2ccc(N3CCCC3=O)cc2)cc1C	12.2	34.2	8.8	9.2	34.7*	-12.7
O=C1c2ccc(Oc3ccc4c(c3)C(=O)N(CCCCO)C4=O)cc2C(=O)N1CCCCO	4.0	0.3	14.4	-9.1	73.1	-19.6
CCC(=O)N1CCN(c2ccccc2NC(=O)COc2ccc(C(C)C)cc2)CC1	-1.3	-11.8	2.2	-17.8	33.1	-13.2
CC(=O)Nc1cc2nn(-c3ccccc3)nc2cc1C	0.8	-8.7	-0.5	-4.8	0.7	-9.7
CCNC(=O)COC(=O)CNC(=O)c1cc(Cl)cc([N+](=O)[O-])c1	-1.1	-12.2	0.3	-6.7	41.1*	-0.7
N=C1C(c2nc3ccccc3[nH]2)=C(O)CN1NC(=O)COc1cccc(F)c1	1.1	-1.1	-0.2	5.2	-2.3	-1.9
COc1cc(C(=O)NC2CCCC(C)C2C)ccc1OCC(=O)N1CCOCC1 (centres undefined)	0.7	-14.7	0.3	-10.7	4.6	4.9
